Assay outcomes as filed in PubChem BioAssay.
Keap1-Nrf2 PPI: Keap1-Nrf2 protein-protein interaction inhibitors, primary screen, biochemical, fluorescence polarization, single point | Kelch-like ECH-associated protein 1 (Homo sapiens), Q14145 | Keap1 Kelch-Nrf2 peptide fluorescence polarization, 1536-well | inhibition, % at 9.4 µM | hit rate 0.15% among 340,000 | AID 504523, 2011; in the data active means inhibition above about 12%;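 further: human Keap1 Kelch domain with fluorescein labeled Nrf2 9mer peptide probe; 0% = neutral control wells and 100% = peptide positive control; higher means more block of Keap1 binding to Nrf2 peptide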
CAL PDZ FP-1: CAL PDZ peptide-binding inhibitors, primary screen, biochemical, fluorescence polarization, Cer-tagged CAL PDZ, HTS | inhibition, % at 20 µM | purified CAL PDZ, TMR-peptide fluorescence polarization, 1 h | hit rate 0.02% among 330,000 | Golgi-associated PDZ and coiled-coil motif-containing protein (Homo sapiens), Q9HD26;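 active means highest replicate inhibition of at least 40%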;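 further: plate controls were DMSO neutral control wells for no effect and unlabeled competitor peptide control wells for full effect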
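System: tagged CAL PDZ domain. Schedule: 1 h room-temperature incubation prior to read. Signal: fluorescence polarization (mP). Measure: percent inhibition from loss of millipolarization.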
LANA DNA inh: inhibitors of KSHV C-LANA binding to DNA, primary screen, biochemical, fluorescence polarization, FAM-LBS DNA, MBP-C-LANA, single point; Kaposi's sarcoma herpesvirus LANA C-terminal domain (residues 932-1162) DNA binding; AID 504423, 2011; hit rate 0.078% among 340,000; inhibition, % at 9 µM;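 active means highest replicate inhibition at or above 60% at 9 µM, even if other replicates fall short; inactive means all replicates below 60% inhibition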;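 further: 0% = neutral control wells and 100% = 4 µM acridine orange control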
APOBEC3G inh: APOBEC3G DNA deaminase inhibitors, primary screen, biochemical, fluorescence, single-stranded DNA substrate, uHTS. DNA dC->dU-editing enzyme APOBEC-3G (Homo sapiens), Q9HC16. recombinant A3G, ssDNA deamination FAM/TAMRA fluorescence. hit rate 0.28% among 330,000. inhibition, % at 20 µM;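 active means inhibition of at least 40% at 20 µM, with no more than 30% in the related APOBEC3A deaminase screen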;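 further: plate controls were DMSO wells with A3G for no effect and wells lacking A3G enzyme for full effect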
Target sequence (Q9HC16 whole entry, looked up): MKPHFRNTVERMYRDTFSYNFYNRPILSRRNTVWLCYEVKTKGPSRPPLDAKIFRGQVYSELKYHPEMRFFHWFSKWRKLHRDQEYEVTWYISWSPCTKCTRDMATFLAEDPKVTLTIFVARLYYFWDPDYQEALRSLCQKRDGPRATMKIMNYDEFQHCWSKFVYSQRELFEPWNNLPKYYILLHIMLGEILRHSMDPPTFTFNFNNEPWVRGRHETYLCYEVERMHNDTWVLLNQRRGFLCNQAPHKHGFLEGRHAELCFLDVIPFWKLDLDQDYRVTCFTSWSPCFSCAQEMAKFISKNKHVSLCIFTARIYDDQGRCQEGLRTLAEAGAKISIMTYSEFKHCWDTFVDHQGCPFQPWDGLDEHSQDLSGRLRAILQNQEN
APOBEC3A inh: APOBEC3A ssDNA deaminase inhibitors, primary screen, selectivity assay for APOBEC3G inhibitor project, biochemical, FAM/TAMRA oligo cleavage fluorescence; recombinant A3A, FAM/TAMRA ssDNA deamination fluorescence; inhibition, % at 20 µM; hit rate 0.41% among 330,000; AID 493011, 2011;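 active means at least 40% inhibition at 20 µM here, with at most 30% in a related deaminase screen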;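 further: plate controls were A3A with DMSO for no effect and wells lacking A3A enzyme for full effect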
Target sequence (P31941 whole entry, looked up): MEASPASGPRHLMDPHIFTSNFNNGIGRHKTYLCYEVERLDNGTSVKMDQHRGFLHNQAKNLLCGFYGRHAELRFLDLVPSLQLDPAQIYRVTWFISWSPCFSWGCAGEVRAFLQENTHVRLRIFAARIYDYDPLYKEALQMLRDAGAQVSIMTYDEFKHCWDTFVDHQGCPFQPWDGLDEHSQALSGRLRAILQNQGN
CAL PDZ FP-2: untagged CAL PDZ binding inhibitors, primary screen, biochemical, fluorescence polarization, HTS. hit rate 0.92% among 300,000. inhibition, % at 24.9 µM. purified CAL PDZ, TMR-peptide fluorescence polarization, 1 h;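 active means mean inhibition of at least 30% with at least half of replicates also reaching 30%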;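 further: 0% = DMSO neutral control and 100% = excess unlabeled competitor peptide PRC23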
* marks the source's active call; other numbers are inactive results; nt = not tested or not shown; + = active, no number. Only some compounds are listed: those with a hit (about 1.7% of all), similar ones and a draw of the others.

SMILES	Keap1-Nrf2 PPI	CAL PDZ FP-1	LANA DNA inh	APOBEC3G inh	APOBEC3A inh	CAL PDZ FP-2
O=C(NCCc1ccncc1)c1ccc2nc(Cc3cccc(Cl)c3)oc2c1	2	-4	2	-12	-4	-5
Cc1ccc(CNC(=O)C2CCN(C(=O)Nc3ccc(C)cc3)CC2)cc1	-3	-1	1	-12	-5	nt
Cc1ccc(S(=O)(=O)Nc2c(Cl)c(Cl)c(O)c3ccccc23)cc1	nt	nt	nt	82*	-5	nt
CC(=O)C1CCCN(C(=O)c2ccc3oc(CCc4ccccc4)nc3c2)C1 (centres undefined)	-5	0	0	-2	-6	47*
O=C(OCC(=O)N1CCCc2ccccc21)c1cc(S(=O)(=O)N2CCOCC2)ccc1O	-1	0	0	-4	8	65*
CCN1/C(=C/c2ccc3cc(C)cc(C)c3[n+]2CC)Sc2cc(C)ccc21	-24	7	-55	nt	nt	5
N#CC(C#N)=Cc1c(N2CCN(c3ccccc3)CC2)nc2ccccn2c1=O	-1	-1	-1	-3	-1	48*
COc1ccc(S(=O)(=O)Nc2cc3c(cc2C(C)=O)OCO3)cc1	4	-3	-3	-7	0	0
Cc1cc(=O)oc2cc(OCC(O)Cn3ccnc3)ccc12 (centres undefined)	-1	-1	-2	-3	-4	0
CCOC(=O)c1cnc2ncnn2c1N	-2	0	-1	-10	-1	52*
Cc1ccccc1NC(=O)Cn1cnc2c(oc3ccccc32)c1=O	-3	0	-1	1	2	-5
COc1ccc(CN2CCNC(=O)C2CC(=O)NCc2cc(C)n(C)n2)c(F)c1 (centres undefined)	-8	-1	-1	-4	0	-3
COc1cc2[nH]c(=S)nc(NCCCOC(C)C)c2cc1OC	-15	-2	-1	-3	2	42*
CCOC1=CC(=O)N(Cc2ccccc2)C1	1	0	-2	-5	-2	69*
COc1ccccc1NC(=O)CSc1nnnn1C1CCCCC1	-5	-2	-1	-11	-4	-1
CNC(=O)COC(=O)c1cc(-c2ccco2)nc2ccccc12	2	-1	0	33	52	47*
C=C(C)Cn1c(Sc2nc3ccccc3[nH]2)nc2c1c(=O)[nH]c(=O)n2C	-3	-1	0	-1	-1	35*
N#CC1=C(N)Oc2cc(N)ccc2C1c1ccsc1 (centres undefined)	-3	-2	-1	1	1	-2
COc1ccc(S(=O)(=O)N(C(C)=O)c2ccc3oc(=O)sc3c2)cc1	-4	0	0	-1	-2	89*
CN1C(=S)SC(/[N+]([O-])=C/c2cccnc2)C1(C)C (centres undefined)	5	nt	1	-3	-3	31*
COc1ccc(CNC(=O)C2CCN(S(=O)(=O)c3cccc4nsnc34)CC2)cc1	-6	-1	-1	-2	-2	37*
CCOc1cc(/C=C\[N+](=O)[O-])ccc1OCC(=O)Nc1ccccc1C	-5	-1	-1	2	9	3
COc1cccc(OCC(=O)Nc2ccc(OC)c(OC)c2)c1	0	-3	-2	1	2	1
COc1ccc([N+](=O)[O-])cc1NC(=O)C(C)OC(=O)Cn1[nH]c(=O)c2ccccc2c1=O (centres undefined)	-2	-2	0	-4	3	-3
COCC(=O)N(Cc1cc2ccccc2[nH]c1=O)c1ccc(OC)cc1	6	0	4	-4	-2	62*
SMILES	Keap1-Nrf2 PPI	CAL PDZ FP-1	LANA DNA inh	APOBEC3G inh	APOBEC3A inh	CAL PDZ FP-2
CC1Oc2ccccc2C=C1/C=N/Nc1ccc(C(=O)O)cc1 (centres undefined)	1	0	0	3	-8	8
CCN(CC(=O)Nc1c(F)cccc1F)C(=O)CCC(=O)c1ccc(C)cc1	-6	-1	-1	-4	0	-5
COc1cc(SC)ccc1C(=O)Nc1ccncc1	-2	-2	-1	0	0	31*
CCOc1cc2c(C#N)c(N3CCNCC3)nc(N)c2c(N)n1	-2	0	-4	2	5	70*
S=C(NCCc1ccccc1)N1CCN(Cc2ccc(Cl)c(Cl)c2)CC1	-6	-1	0	-3	-2	11
CC(C)(C)NC(=O)Cn1c(Cl)nc2ccccc21	0	1	-1	-19	-7	69*
O=C(COC(=O)c1ccccn1)Nc1ccc2c(c1)OCCO2	2	-1	0	-5	-1	56*
O=C(CN1C(=O)c2ccccc2C1=O)NC1CCC(O)CC1 (centres undefined)	3	-1	0	-1	-3	nt
Brc1ccc(CNCC2CCCO2)cc1 (centres undefined)	0	0	1	2	9	-2
COC(=O)C1=C(C)N(Cc2ccccc2)C(=NCc2cc(OC)c(OC)c(OC)c2)N[C@H]1c1cccc(F)c1	-1	0	1	-4	19	-4
CCN1CCN(C(CNS(=O)(=O)c2ccc(Cl)cc2)c2cccnc2)CC1 (centres undefined)	-3	0	1	-2	-1	-4
C=CC(=O)NCc1ccc(-c2csnn2)cc1	-1	1	2	-11	-1	57*
COc1ccc(OC)c(-n2c(-c3ccccc3)n[nH]c2=S)c1	2	1	0	22	-3	37*
O=C(Nc1ccccc1Cl)N1CCN(c2ccc3nnc(-c4ccccc4)n3n2)CC1	-3	-5	0	-8	-4	57*
O=C(c1ccc(F)cc1F)N1CCN(S(=O)(=O)c2ccc3c(c2)OCCO3)CC1	-3	-1	-1	-3	0	31*
CSc1ccc(/C=C(/NC(=O)c2ccco2)C(=O)N2CCCCCC2)cc1	0	0	-2	-5	-6	-7
Cc1cccc(-n2ncc3c(=O)[nH]c(SCC(=O)N4CC(=O)Nc5ccccc54)nc32)c1	-2	0	2	-8	0	37*
CC(=O)Nc1ccc(C(=O)OCC(=O)NC(=O)NC2CCCCC2)cc1	3	-1	-1	-1	-1	86*
CCNC(=O)COC(=O)c1ccc(-n2nc(C)cc2C)cc1	-5	-1	0	-1	1	3
CCOc1cc(N2CCOCC2)c(OCC)cc1NC(=O)c1cc(C)cc(C)c1	3	1	1	-2	-3	76*
